Results on 1 compound are retold here after ChEMBL document CHEMBL4321819, “Simple Structural Modifications Converting a Bona fide MDM2 PROTAC Degrader into a Molecular Glue Molecule: A Cautionary Tale in the Design of PROTAC Degraders” (J Med Chem, 2019).

Structures are written as SMILES. Calls of active or inactive are those of the source. The rule behind the calls is not given here.

The subject of assay [1] is MDA-MB-468. The assay is described as follows: Antiproliferative activity against human MDA-MB-468 cells transfected with CRBN siRNA LQ-021086-11-0002 assessed as cell growth inhibition after 4 days by WST-8 assay. It counts as functional, cell-based. To be noted: MDA-MB-468, 96 h. The method, boiled down:
(§1)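 MDA-MB-231 or MDA-MB-468 cells transfected for 2 days using Lipofectamine RNAiMAX with MDM2 siRNA, one of two CRBN siRNAs, or non-targeting control siRNA. Compound then added and growth read by WST-8 at 450 nm.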

Assay [2] is described as follows: Antiproliferative activity against human RS4:11/IRMI-2 cells harboring p53 hotspot mutation Y236H/R249G assessed as MDM2-independent cell growth inhibition after 4 days by WST-8 assay. Format: functional, cell-based. Conditions: RS4-11, 96 h. Summed up:
(§2)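 Leukemia cells seeded at 10000–20000 cells/well, breast cancer lines at 5000–10000 cells/well. Serially diluted compound added, then 4 days at 37 °C, 5% CO2. Growth read with WST-8 reagent after at least 1 h, absorbance at 450 nm. RS4;11, MOLM-13 and breast lines were grown in RPMI 1640; MV-4-11 and HL-60 in IMDM; all with 10% FBS. Mean ± SE, at least three independent experiments.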
A general note: Tetrazolium dyes change colour on reduction, which living cells bring about.

The target in assay [3] is Cellular tumor antigen p53 (Homo sapiens) (UniProt P04637). As to the kind of experiment: Activation of p53 in human RS4:11 cells assessed as increase in CDKN1A mRNA expression at 10 nM after 1 to 2 hrs by qRT-PCR analysis. It counts as cell-based. The method, boiled down:
(§3)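 RS4;11 cells (RPMI 1640, 10% FBS, 37 °C, 5% CO2) treated with 3 nM or 10 nM compound; total RNA extracted and mRNA of p53 targets MDM2, CDKN1A, PUMA and BAX quantified by qRT-PCR. Mean ± standard error from at least three independent experiments.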

In a further assay the test system is HL-60. The assay is described as follows: Antiproliferative activity against human HL60 cells with lack of p53 assessed as cell growth inhibition after 4 days by WST-8 assay. Format: functional, cell-based. The method, boiled down:
as §2

In assay [4] the target is Cellular tumor antigen p53 (Homo sapiens) (UniProt P04637). The assay is described as follows: Activation of p53 in human RS4:11 cells assessed as increase in BAX mRNA expression at 10 nM after 1 to 2 hrs by qRT-PCR analysis. Format: cell-based. Summed up:
as §3
(Quantitative PCR measures a nucleic acid by following its amplification.)

In assay [5] the target is T1, E3 ubiquitin-protein ligase Mdm2 (Homo sapiens, UniProt Q00987). The assay is described as follows: Induction of MDM2 degradation in human RS4:11 cells assessed as downregulation of MDM2 at 1 to 30 nM after 1 hr by Western blot analysis. It counts as cell-based. Summed up: (§4)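 Western blots of MDM2 and p53 protein were run on RS4;11 cells (wild-type p53) in RPMI 1640 with 10% FBS. 2×10^6 cells/well were treated at the indicated concentrations for 1 h or 2 h. Lysis was in ice-cold buffer with protease inhibitor, followed by probing with specific antibodies.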
T1 sequence (Q00987 whole entry, looked up): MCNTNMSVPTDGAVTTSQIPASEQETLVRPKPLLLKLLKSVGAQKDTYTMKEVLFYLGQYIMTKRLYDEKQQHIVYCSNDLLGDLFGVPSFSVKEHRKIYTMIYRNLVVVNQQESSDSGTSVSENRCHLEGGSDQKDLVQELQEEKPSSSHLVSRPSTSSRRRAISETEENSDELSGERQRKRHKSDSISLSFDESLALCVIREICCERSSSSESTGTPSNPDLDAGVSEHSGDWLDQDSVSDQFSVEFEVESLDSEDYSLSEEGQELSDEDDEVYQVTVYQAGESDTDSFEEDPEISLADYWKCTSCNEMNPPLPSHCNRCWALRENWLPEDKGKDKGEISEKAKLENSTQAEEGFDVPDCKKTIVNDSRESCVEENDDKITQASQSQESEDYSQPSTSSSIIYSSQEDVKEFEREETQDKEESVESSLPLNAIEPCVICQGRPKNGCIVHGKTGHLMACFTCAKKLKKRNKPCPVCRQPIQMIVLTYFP
In general terms: In western blotting, separated proteins are transferred to a membrane and probed.

Assay [6] deals with MDA-MB-231. The assay is described as follows: Antiproliferative activity against human MDA-MB-231 cells transfected with CRBN siRNA LQ-021086-10-0002 assessed as cell growth inhibition after 4 days by WST-8 assay. Format: functional, cell-based. Conditions: MDA-MB-231, 72 h, in the assay text read “after 3 days” for “after 4 days”. Summed up:
as §1

The target of assay [7] is T2, Protein cereblon/Eukaryotic peptide chain release factor GTP-binding subunit ERF3A/DNA damage-binding protein 1/Cullin-4A (Homo sapiens) (UniProt Q96SW2+Q16531+Q13619+P15170). As to the kind of experiment: Protac activity at GSPT1/CUL4/DDB1/CRBN in human RS4:11 cells expressing wild type p53 assessed as decrease in GSPT1 protein level measured upto 24 hrs by Western blot analysis. Format: cell-based. The method, boiled down:
(§5)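 RS4;11 (wild-type p53) or RS4;11/IRMI-2 (MDM2 inhibitor-resistant derivative, mutant p53) cells kept in RPMI 1640 with 10% FBS at 37 °C, 5% CO₂. 2×10^6 cells/well treated at the indicated concentrations and times, then lysed in ice-cold lysis buffer with protease inhibitor. GSPT1 detected by Western blot with a specific antibody.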

For assay [8], the target named is T1, E3 ubiquitin-protein ligase Mdm2. The assay is described as follows: Induction of MDM2 degradation in human RS4:11/IRMI-2 cells harboring p53 hotspot mutation Y236H/R249G assessed as downregulation of MDM2 at 1 to 30 nM after 2 hrs by Western blot analysis. It counts as cell-based. The method, boiled down: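 RS4;11/IRMI-2 cells are an MDM2 inhibitor-resistant line derived from RS4;11, with p53 mutations confirmed by sequencing. 2×10^6 cells/well were treated 2 h at the indicated concentrations. MDM2 protein was probed by Western blot after lysis in ice-cold buffer with protease inhibitor.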

The test system of assay [9] is MDA-MB-468. The assay is described as follows: Antiproliferative activity against human MDA-MB-468 cells assessed as cell growth inhibition after 4 days in presence of control siRNA for 3 days followed by compound treatment by WST-8 assay. Format: functional, cell-based.
For assay [10], the target named is Cellular tumor antigen p53 (Homo sapiens) (UniProt P04637). As to the kind of experiment: Activation of p53 in human RS4:11 cells assessed as increase in MDM2 mRNA expression at 10 nM after 1 to 2 hrs by qRT-PCR analysis. Format: cell-based. The method, boiled down:
as §3

In assay [11] the test system is MDA-MB-468. The assay is described as follows: Antiproliferative activity against human MDA-MB-468 cells harboring mutant p53 assessed as cell growth inhibition after 4 days by WST-8 assay. Format: functional, cell-based. Summed up:
as §2

Assay [12] concerns the target Cellular tumor antigen p53 (Homo sapiens) (UniProt P04637). The assay is described as follows: Activation of p53 in human RS4:11 cells assessed as increase in PUMA mRNA expression at 10 nM after 1 to 2 hrs by qRT-PCR analysis. It counts as cell-based. The method, boiled down:
as §3

In assay [13] the target is T2, Protein cereblon/Eukaryotic peptide chain release factor GTP-binding subunit ERF3A/DNA damage-binding protein 1/Cullin-4A (Homo sapiens). As to the kind of experiment: Protac activity at GSPT1/CUL4/DDB1/CRBN in human RS4:11 cells expressing wild type p53 assessed as decrease in GSPT1 protein level at 10 nM by Western blot analysis. It counts as cell-based. The method, boiled down: as §5

Assay [14] has as its system MDA-MB-231. As to the kind of experiment: Antiproliferative activity against human MDA-MB-231 cells transfected with CRBN siRNA LQ-021086-11-0002 assessed as cell growth inhibition after 4 days by WST-8 assay. It counts as functional, cell-based. Conditions: MDA-MB-231, 96 h. The method, boiled down:
as §1

For another assay, the system named is RS4-11. The assay is described as follows: Antiproliferative activity against human RS4:11 cells expressing wild type p53 assessed as MDM2-independent cell growth inhibition after 4 days by WST-8 assay. It counts as functional, cell-based. To be noted: RS4-11, 96 h. Summed up: as §2
Assay [15] concerns the target T1, E3 ubiquitin-protein ligase Mdm2. As to the kind of experiment: Induction of MDM2 degradation in human RS4:11 cells assessed as downregulation of MDM2 at 1 to 30 nM after 2 hrs by Western blot analysis. Format: cell-based. The method, boiled down:
as §4

Assay [16] deals with MDA-MB-468. The assay is described as follows: Antiproliferative activity against human MDA-MB-468 cells transfected with CRBN siRNA LQ-021086-10-0002 assessed as cell growth inhibition after 4 days by WST-8 assay. It counts as functional, cell-based. To be noted: MDA-MB-468, 96 h. Summed up: as §1
The species entered for a further assay is Homo sapiens. The assay is described as follows: Antiproliferative activity against human RS4:11/IRMI-2 cells harboring p53 hotspot mutation Y236H/R249G assessed as cell growth inhibition after 4 days by WST-8 assay. It counts as functional, cell-based. Summed up: as §2
For assay [17], the target named is T1, E3 ubiquitin-protein ligase Mdm2. As to the kind of experiment: Induction of MDM2 degradation in human RS4:11 cells assessed as upregulation of p53 at 1 to 30 nM after 2 hrs by Western blot analysis. It counts as cell-based. Summed up: as §4
Assay [18] shares this target. The assay is described as follows: Induction of MDM2 degradation in human RS4:11 cells assessed as upregulation of p53 at 1 to 30 nM after 1 hr by Western blot analysis. It counts as cell-based. Summed up: as §4
Assay [19] deals with MDA-MB-231. The assay is described as follows: Antiproliferative activity against human MDA-MB-231 cells harboring mutant p53 assessed as cell growth inhibition after 4 days by WST-8 assay. It counts as functional, cell-based. Summed up:
as §2

In assay [20] the test system is MDA-MB-231. The assay is described as follows: Antiproliferative activity against human MDA-MB-231 cells assessed as cell growth inhibition after 4 days in presence of control siRNA for 3 days followed by compound treatment by WST-8 assay. It counts as functional, cell-based.

Chain of Cellular tumor antigen p53 (Homo sapiens) (P04637 whole entry, looked up): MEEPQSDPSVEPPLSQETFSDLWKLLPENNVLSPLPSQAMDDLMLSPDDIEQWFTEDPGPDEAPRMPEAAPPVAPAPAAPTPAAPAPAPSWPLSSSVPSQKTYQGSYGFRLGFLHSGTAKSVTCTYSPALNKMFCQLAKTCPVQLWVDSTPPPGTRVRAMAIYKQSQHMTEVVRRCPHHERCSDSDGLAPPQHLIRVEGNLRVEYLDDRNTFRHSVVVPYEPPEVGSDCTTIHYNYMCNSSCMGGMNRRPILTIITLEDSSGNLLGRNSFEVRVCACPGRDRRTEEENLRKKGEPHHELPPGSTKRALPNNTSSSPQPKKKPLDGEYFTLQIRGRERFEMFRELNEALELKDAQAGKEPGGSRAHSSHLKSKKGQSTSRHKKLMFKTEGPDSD
T2 sequence (P15170 whole entry, looked up): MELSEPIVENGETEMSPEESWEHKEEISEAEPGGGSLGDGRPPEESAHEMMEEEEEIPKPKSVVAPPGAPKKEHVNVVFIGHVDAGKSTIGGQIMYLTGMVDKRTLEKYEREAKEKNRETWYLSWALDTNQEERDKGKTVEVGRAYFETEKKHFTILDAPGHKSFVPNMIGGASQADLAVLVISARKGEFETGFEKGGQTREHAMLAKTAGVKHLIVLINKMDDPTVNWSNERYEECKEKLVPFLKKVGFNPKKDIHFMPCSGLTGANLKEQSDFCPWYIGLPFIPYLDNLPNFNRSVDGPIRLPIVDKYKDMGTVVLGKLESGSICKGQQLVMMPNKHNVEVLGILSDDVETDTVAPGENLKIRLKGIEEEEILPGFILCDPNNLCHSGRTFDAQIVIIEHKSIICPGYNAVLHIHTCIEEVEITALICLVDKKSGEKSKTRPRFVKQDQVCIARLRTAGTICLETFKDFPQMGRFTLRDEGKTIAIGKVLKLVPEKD
T2 sequence (Q13619 whole entry, looked up): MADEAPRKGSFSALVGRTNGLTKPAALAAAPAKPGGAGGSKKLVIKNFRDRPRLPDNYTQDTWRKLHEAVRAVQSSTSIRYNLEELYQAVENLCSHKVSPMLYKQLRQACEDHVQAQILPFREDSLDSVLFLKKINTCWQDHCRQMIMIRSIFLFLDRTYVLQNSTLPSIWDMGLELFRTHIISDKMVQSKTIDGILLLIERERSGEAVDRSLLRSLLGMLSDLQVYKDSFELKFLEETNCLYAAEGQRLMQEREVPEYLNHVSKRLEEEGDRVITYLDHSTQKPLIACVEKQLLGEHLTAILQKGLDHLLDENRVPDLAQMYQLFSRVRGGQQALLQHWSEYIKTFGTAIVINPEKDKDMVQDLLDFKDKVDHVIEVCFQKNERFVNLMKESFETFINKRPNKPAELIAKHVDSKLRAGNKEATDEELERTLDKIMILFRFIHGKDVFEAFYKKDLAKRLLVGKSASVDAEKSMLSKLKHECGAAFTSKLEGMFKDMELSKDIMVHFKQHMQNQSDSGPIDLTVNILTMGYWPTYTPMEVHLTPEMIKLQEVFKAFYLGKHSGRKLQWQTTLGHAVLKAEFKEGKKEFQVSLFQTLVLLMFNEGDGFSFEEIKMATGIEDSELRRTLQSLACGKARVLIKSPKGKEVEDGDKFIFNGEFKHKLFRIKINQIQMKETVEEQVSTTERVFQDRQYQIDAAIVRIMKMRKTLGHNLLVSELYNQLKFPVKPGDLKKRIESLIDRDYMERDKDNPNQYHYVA
T2 sequence (Q16531 whole entry, looked up): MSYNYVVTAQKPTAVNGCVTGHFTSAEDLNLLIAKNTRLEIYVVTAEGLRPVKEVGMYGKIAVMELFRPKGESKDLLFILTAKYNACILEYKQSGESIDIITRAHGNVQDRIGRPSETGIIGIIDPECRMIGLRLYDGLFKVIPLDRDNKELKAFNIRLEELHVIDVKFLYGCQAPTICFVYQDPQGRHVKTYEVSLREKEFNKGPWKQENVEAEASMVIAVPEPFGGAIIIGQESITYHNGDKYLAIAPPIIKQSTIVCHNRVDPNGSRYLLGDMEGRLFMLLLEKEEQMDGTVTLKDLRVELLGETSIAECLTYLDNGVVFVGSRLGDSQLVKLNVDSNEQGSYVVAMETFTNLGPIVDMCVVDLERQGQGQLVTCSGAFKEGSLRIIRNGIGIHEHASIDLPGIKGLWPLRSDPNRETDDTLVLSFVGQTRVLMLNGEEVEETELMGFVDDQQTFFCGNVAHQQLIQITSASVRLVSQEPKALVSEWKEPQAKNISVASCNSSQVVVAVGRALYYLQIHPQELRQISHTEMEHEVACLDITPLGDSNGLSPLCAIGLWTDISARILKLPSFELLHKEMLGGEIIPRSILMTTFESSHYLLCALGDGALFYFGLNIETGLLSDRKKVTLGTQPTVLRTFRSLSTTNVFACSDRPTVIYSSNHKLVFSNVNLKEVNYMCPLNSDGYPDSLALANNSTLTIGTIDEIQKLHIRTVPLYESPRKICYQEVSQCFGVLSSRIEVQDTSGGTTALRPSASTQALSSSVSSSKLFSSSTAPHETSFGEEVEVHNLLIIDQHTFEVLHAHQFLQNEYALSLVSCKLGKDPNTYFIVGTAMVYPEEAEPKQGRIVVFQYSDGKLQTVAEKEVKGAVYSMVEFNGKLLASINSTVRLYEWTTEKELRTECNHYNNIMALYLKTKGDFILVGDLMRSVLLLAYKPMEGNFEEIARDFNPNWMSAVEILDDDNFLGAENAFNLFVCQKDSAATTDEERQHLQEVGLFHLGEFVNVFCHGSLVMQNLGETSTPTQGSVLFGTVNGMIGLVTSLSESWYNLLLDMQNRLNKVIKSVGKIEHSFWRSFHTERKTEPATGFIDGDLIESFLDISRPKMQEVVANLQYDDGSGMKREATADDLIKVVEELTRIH
T2 sequence (Q96SW2 whole entry, looked up): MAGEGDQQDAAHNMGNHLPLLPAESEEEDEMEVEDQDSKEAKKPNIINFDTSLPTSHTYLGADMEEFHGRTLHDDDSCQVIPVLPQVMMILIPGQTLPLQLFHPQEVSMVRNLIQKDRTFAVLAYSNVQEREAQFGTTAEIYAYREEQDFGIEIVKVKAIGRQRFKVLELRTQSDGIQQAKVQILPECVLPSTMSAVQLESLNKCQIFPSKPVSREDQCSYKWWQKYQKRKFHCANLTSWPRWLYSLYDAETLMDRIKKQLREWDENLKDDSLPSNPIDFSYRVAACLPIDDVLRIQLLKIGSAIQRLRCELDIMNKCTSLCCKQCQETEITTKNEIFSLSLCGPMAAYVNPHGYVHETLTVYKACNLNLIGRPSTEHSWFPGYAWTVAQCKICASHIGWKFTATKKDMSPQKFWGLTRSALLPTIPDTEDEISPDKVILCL

One may read the IC50 as the point on the concentration scale where inhibition reaches its midpoint. With `O=C1CCC(N2Cc3c(CCCCCNC(=O)c4ccc(NC(=O)[C@@H]5NC6(CCCCC6)[C@@]6(C(=O)Nc7cc(Cl)ccc76)[C@H]5c5cccc(Cl)c5F)cc4)cccc3C2=O)C(=O)N1` (stereo partly drawn), the IC50 in the assay with MDA-MB-468 [1] is greater than 3 µM; in assay [2], greater than 10 µM; in the assay with MDA-MB-231 [6], greater than 3 µM; in the assay with MDA-MB-468 [9] it was greater than 3 µM; in the assay with MDA-MB-231 [14], greater than 3 µM; with RS4-11, 0.0079 µM. For the same compound, the IC50 in the assay on MDA-MB-468 [16] and with MDA-MB-231 [20] was greater than 3 µM throughout. Further, the result in assay [3], in assay [4], in assay [5], in [8], in assay [10] and in assay [12] was Active. Further, the result in [15], in [17] and in [18] was Active. Moreover, the “growth inhibition (GI)” value in the assay on HL-60, in the assay on MDA-MB-468 [11], in the assay listed under Homo sapiens and in the assay with MDA-MB-231 [19] was “inactive” throughout. Moreover, the outcome in assay [7] and in [13] was inactive.
